CXCR6 block – blocks human CXCR6 beta-arrestin recruitment; CHO-K1 PathHunter CXCR6 beta-arrestin, luminescence; O00574; AID 602244; actives 0.36% (n = 360,000); inhibition, % at 20 µM; in the data active = inhibition above about 34%, passing the limit was not always enough;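 note: antagonist mode with CXCL16 agonist at 10 nM final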
Target sequence (O00574 whole entry, looked up): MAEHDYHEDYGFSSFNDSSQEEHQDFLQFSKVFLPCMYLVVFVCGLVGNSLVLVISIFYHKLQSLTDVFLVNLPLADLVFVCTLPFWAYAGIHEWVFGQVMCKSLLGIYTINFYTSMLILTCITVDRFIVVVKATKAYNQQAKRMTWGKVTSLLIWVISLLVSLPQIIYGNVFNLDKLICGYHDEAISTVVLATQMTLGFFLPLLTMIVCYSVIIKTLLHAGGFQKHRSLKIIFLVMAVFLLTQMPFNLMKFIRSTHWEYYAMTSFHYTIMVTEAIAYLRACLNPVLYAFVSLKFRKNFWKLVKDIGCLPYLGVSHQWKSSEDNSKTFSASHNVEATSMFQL
CCR6 antag – antagonists of human CCR6 receptor; P51684; CHO-K1 CCR6 PathHunter beta-arrestin, luminescence, CCL20-stimulated; inhibition, % at 20 µM; actives 0.49% (n = 340,000); AID 493098;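 active = compounds whose inhibition of the agonist-driven luminescence signal at 20 µM reaches about 50%, limit read from the data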;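 note: cells stimulated with CCL20 at 14 nM final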
EBI2 block – antagonists of human EBI2 receptor | P32249 | EBI2 beta-arrestin recruitment, luminescence, 7a,25-OHC stimulated | inhibition, % at 5 µM | actives 0.81% (n = 360,000); in the data active = inhibition above about 38%;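 note: enzyme fragment complementation signal reports receptor beta-arrestin coupling in cells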
Target sequence (P32249 whole entry, looked up, the tested form may be a part): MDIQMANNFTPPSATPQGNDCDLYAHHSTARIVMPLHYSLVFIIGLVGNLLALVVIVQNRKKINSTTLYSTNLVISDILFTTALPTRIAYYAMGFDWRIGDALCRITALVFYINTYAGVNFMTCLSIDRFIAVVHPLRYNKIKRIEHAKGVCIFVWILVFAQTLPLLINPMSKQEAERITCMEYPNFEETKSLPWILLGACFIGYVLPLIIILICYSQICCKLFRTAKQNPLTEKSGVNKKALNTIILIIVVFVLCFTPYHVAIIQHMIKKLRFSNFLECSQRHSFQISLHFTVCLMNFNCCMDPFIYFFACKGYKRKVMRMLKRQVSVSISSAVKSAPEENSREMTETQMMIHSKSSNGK
APJ antag – blocks the human apelin receptor APJ. P35414. CHO-K1 APJ beta-arrestin complementation, luminescence. inhibition, % at 20 µM. actives 0.32% (n = 330,000). AID 2521;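 active = inhibition above about 40% at 20 µM, limit read from the data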;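 note: cells challenged with 10 nM apelin-13 agonist together with compound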
APJ ag – agonists of human APJ apelin receptor. P35414. CHO-K1 APJ PathHunter beta-arrestin, luminescence; 0% DMSO wells, 100% apelin. activation, % at 20 µM. actives 0.11% (n = 330,000). AID 2520;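 active = activation more than six SD over the plate average, tested at 20 µM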
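assay system = CHO-K1 APJ beta-arrestin complementation cell line | input = cell density 1000 per well | dosing = compound 20 µM once, DMSO 1% | timing = compound 90 min 25 °C, reagent 1 h | measured by = luminescence from split beta-galactosidase complementation, Galacton Star/Emerald II substrate | read-out basis = APJ agonist activity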
CXCR6 antag conf – CXCR6 antagonism confirmation, single concentration. actives 65% (n = 700). AID 602409. shares compounds with CXCR6 block. CHO-K1 CXCR6 PathHunter beta-arrestin, luminescence. inhibition, % at 20 µM;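 active = mean inhibition over four retests above 40%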;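 note: receptor stimulated with 10 nM CXCL16 agonist; beta-galactosidase fragment complementation upon beta-arrestin recruitment to receptor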
Large screens that a line does not name were inactive (follow-up assays come after a bar, where shown). This is a sample that favours compounds with a hit; in the whole collection about 1.5% have one here.

CN1C2CCC1/C(=C\c1ccc(F)cc1)C(=O)/C2=C/c1ccc(F)cc1	none
CCCCN(C)C(=O)c1ccc(Nc2nc(C(N)Cc3ccc(C(F)(F)F)cc3)cs2)nc1 (stereo not given)	none (no result: CCR6 antag, APJ antag, APJ ag)
COc1cc(/C=C/c2ccc3c(Br)cc(Br)c(O)c3n2)ccc1O	CXCR6 block 42.0, CCR6 antag 67.9 (no result: APJ antag, APJ ag) | CXCR6 antag conf 51.0
O=C(Nc1ccc(C(=O)N2CCOCC2)cc1)c1ccc([N+](=O)[O-])cc1	none
CCOc1ccc(C(=O)NC(=S)Nc2ccc(N3CCCCC3)cc2)cc1[N+](=O)[O-]	none
CCC[n+]1c(C)sc2c3c(ccc21)CCCC3	CXCR6 block 41.8 | CXCR6 antag conf inactive
O=C1C=CC(=O)N1CCNc1ncc(C(F)(F)F)cc1Cl	CXCR6 block 97.3 (no result: CCR6 antag) | CXCR6 antag conf 77.3
CC(Oc1ccc(Br)cc1)C(=O)Nc1nc(-c2ccccn2)cs1 (stereo not given)	CXCR6 block 92.6, CCR6 antag 84.3 | CXCR6 antag conf 86.1
Cc1cccc(-c2cnc(C(O)c3ccc(-c4ccccc4)cc3)[nH]2)c1 (stereo not given)	none (no result: CCR6 antag, APJ antag, APJ ag)
COc1ccc2nc(C)cc(Nc3ccc(C)cc3)c2c1	CXCR6 block 58 | CXCR6 antag conf inactive
COc1ccc(OC)c(C(=O)CSc2nnc(C3CC3)n2C2CC2)c1	none (no result: CCR6 antag, APJ antag, APJ ag)
C[C@@H]1C(c2cccc(Cl)c2)=NN(c2ccc(Br)cc2)[C@H]1C(=O)N1CCOC1=O	none (no result: APJ antag, APJ ag)
CC(C)(O)c1ccc2c(c1)CCC1C(C)(C(=O)O)CCCC21C (stereo not given)	none
CCc1ccc2c(c1)/C(=C/C(=O)c1cccs1)C(=O)N2	CXCR6 block 41, EBI2 block 67 | CXCR6 antag conf inactive
CCCOc1ccc(C(=O)NNC(=S)NC(=O)c2ccccc2)cc1	CXCR6 block 47, CCR6 antag 65 | CXCR6 antag conf inactive
CCn1nccc1C(=O)Nc1nc2ccccc2n1CCN1CCCCC1	CXCR6 block 63.8, CCR6 antag 54.4 | CXCR6 antag conf 47.7
Cc1cnc(C(=O)Nc2cccc3cccnc23)cn1	CXCR6 block 51, CCR6 antag 56 (no result: APJ antag, APJ ag) | CXCR6 antag conf inactive
c1ccc(-c2nc(NCc3ccco3)c3ccccc3n2)nc1	CXCR6 block 42.8, CCR6 antag 52.9 | CXCR6 antag conf inactive
O=C(Cc1ccc(S(=O)(=O)N2CCOCC2)s1)Nc1ccccc1Br	none
O=C(NCCCNC(=O)c1ccco1)c1cccc(F)c1	none
Cc1ccc(P(=O)(c2ccc(C)cc2)[C@@H](NC(c2ccccc2)c2ccccc2)c2ccccc2)cc1	CXCR6 block 40.9 (no result: CCR6 antag, APJ antag, APJ ag) | CXCR6 antag conf 41.1
CCc1nc2ccc(C(=O)NCC3CCCCC3)cn2c1N(C)Cc1nccs1	none (no result: CCR6 antag, APJ antag, APJ ag)
Cc1ccc(NC(=O)c2nc(S(=O)(=O)Cc3ccccc3C)ncc2Cl)cc1C	CXCR6 block 50, CCR6 antag 61, EBI2 block 56 | CXCR6 antag conf 60
CCN(c1ccccc1)S(=O)(=O)c1ccc(Cl)c(C(=O)N2CCCC2)c1	none
CCOc1ccc(N(CC(=O)NCCSc2ccccn2)S(=O)(=O)c2ccc(Cl)cc2)cc1	none
CCc1nc2ccc(C(=O)N3CCCCC3)cn2c1N(C)CCCc1ccccc1	none (no result: CCR6 antag, APJ antag, APJ ag)
O=[N+]([O-])c1ccc(Sc2cccc3cccnc23)c([N+](=O)[O-])c1	CXCR6 block 52.6, CCR6 antag 55.9 | CXCR6 antag conf 70.0
CC[C@@H]1CC2=C(C(=O)OC(C)(C)O2)[C@H](c2ccc(Cl)cc2)O1	none (no result: CCR6 antag, APJ antag, APJ ag)
O=C(CNC(=O)c1ccncc1)Nc1ccc(F)c(F)c1	none
O=[N+]([O-])c1cc(-c2ncccn2)c([N+](=O)[O-])s1	CXCR6 block 56.2, CCR6 antag 84.8 | CXCR6 antag conf 73.2
CCc1nc2c(OCCC3CCCCC3)cccn2c1N(C)C(=O)c1cccs1	CXCR6 block 47.1 (no result: CCR6 antag, APJ antag, APJ ag) | CXCR6 antag conf inactive
Cc1sc(Cc2nc(O)cs2)nc1-c1ccccc1	CXCR6 block 51.8, APJ antag 44.7 | CXCR6 antag conf inactive
O=C1CN(C(=O)CSc2nc3cc(Cl)ccc3c(=O)n2Cc2ccccc2)c2ccccc2N1	CXCR6 block 43, CCR6 antag 56 | CXCR6 antag conf 47
Cc1ccc(S(=O)(=O)Nc2cccc3ncccc23)cc1	none
COc1cccc(-c2csc(N3CCN(C(=O)Nc4ccccc4OC)CC3)n2)c1	CXCR6 block 68.0 | CXCR6 antag conf inactive
Cc1ccsc1/C=N/NC(=O)c1nnn(-c2nonc2N)c1CN(C)c1ccccc1	none
COc1ccc(OC)c(NS(=O)(=O)c2ccc3[nH]c(=O)[nH]c3c2)c1	none (no result: CCR6 antag, APJ antag, APJ ag)
Cc1ccccc1S(=O)(=O)N1C[C@@H]2C(C(=O)C[C@@H]3C(=O)N(C)C(=O)[C@@H]32)[C@@H]1c1ccc(Cl)cc1 (stereo not given in full)	none (no result: CXCR6 block, CCR6 antag, APJ antag, APJ ag)
O=[N+]([O-])c1ccc(/C=N/Nc2nc(NCc3ccccc3)nc(N3CCOCC3)n2)cc1	none
CCN(CC)C1CCN(Cc2c(C(=O)N3CCCCCCC3)nc3ccc(Cl)cn23)C1 (stereo not given)	none
Cc1ccccc1NS(=O)(=O)c1cccc(-c2nnc(-c3ccccc3)o2)c1	none
C=C1C(=O)[C@]23C[C@H]1CCC2[C@@]1(C)C(C[C@@H]3O)[C@](C)(C(=O)OC)CC[C@@H]1O (stereo not given in full)	CXCR6 block 55 (no result: CCR6 antag, APJ antag, APJ ag) | CXCR6 antag conf 70
Cn1cnnc1SCC(=O)Nc1ccc2ccccc2c1	none
C=CCOc1ccc(C=NNc2ccc(S(=O)(=O)Nc3ccccc3C(=O)O)cc2[N+](=O)[O-])cc1OC	CXCR6 block 50 (no result: CCR6 antag) | CXCR6 antag conf 44
CCN(CC)CCNC(=O)c1ccc2c(c1NCCO)C(=O)c1ccccc1C2=O	none
CCn1cc(C(=O)NCCCO)c(=O)c2cc(F)c(N3CCN(C)CC3)cc21	none
CCOC(=O)CS(=O)(=O)c1nc(-c2ccccc2)cc(C(F)(F)F)n1	CXCR6 block 51.1 | CXCR6 antag conf 43.8
Cn1nnc2c[n+](CC(=O)c3ccc(Cl)cc3)cc(Br)c21	none
COc1ccc(-c2cc3nc(-c4ccccc4)cc(N4CCN(C(=O)c5ccccc5)CC4)n3n2)cc1	none (no result: CCR6 antag, APJ antag, APJ ag)
O=C(O)c1cc([N+](=O)[O-])ccc1N1CCCCC1	none
CCOc1ccccc1NC(=O)c1nc(S(=O)(=O)Cc2ccccc2)ncc1Cl	CXCR6 block 56, CCR6 antag 51, EBI2 block 46 | CXCR6 antag conf 53
C=CCNc1nc(C(=O)OCC(=O)c2ccccc2)cs1	CXCR6 block 103 | CXCR6 antag conf inactive
CCC(c1nnnn1-c1c(C)cccc1C)N1CCN(CC)CC1 (stereo not given)	none (no result: CCR6 antag, APJ antag, APJ ag)
Cc1ccc(S(=O)(=O)NCC(=O)OCC(=O)c2ccc(S(=O)(=O)N3CCCCC3)cc2)cc1C	CXCR6 block 55.7, CCR6 antag 71.6 (no result: APJ antag, APJ ag) | CXCR6 antag conf inactive
C[C@@H](NC(=O)[C@@H]1CCCN1C(=O)[C@@H]1CCCN1C(=O)c1cccc(Cl)c1)c1ccccc1	none (no result: CCR6 antag, APJ antag, APJ ag)
